Experimental findings from paper PMC5600292 (Biochimica et biophysica acta, 2017) are described below.

Common to all, as to assay type: biochemical
Experiment [1] addresses human recombinant thrombin wild-type (WT) (Homo sapiens, UniProt P00734). Kind of experiment: HPLC-based kinetic assay of thrombin-catalyzed hydrolysis of FXIII. The note with it: WT IIa, pH 7.4, 25 °C, average of at least three independent experiments ± SEM. A digest of the protocol: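 Recombinant human thrombin hydrolysed acetylated, amidated FXIII (28–41) activation peptides with V, L, F, W or Y at position 34 (final 75–2500 µM). Reactions ran at 25 °C in 50 mM H3PO4, 100 mM NaCl, 0.1% PEG, pH 7.4, with 6 nM–1 µM thrombin, and kept <17% hydrolysis in 30 min. Timed aliquots were quenched with 12.5% H3PO4. The (28–37) product was quantified by C18 RP-HPLC against calibration curves, giving initial velocities. These were fit to V = Vmax/(1 + Km/[S]), and kcat came from thrombin concentration. Runs were in triplicate.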

The target in experiment [2] is human recombinant thrombin W215A (Homo sapiens, UniProt P00734, W590A). Kind of experiment: HPLC-based kinetic assay of FXIII AP hydrolysis, W215A thrombin. A digest of the protocol:
(§1)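 Synthetic Ac-/-NH2 FXIII (28–41) AP peptides (V34, L34, F34, W34, Y34) were used at 75–2500 µM final in 50 mM H3PO4, 100 mM NaCl, 0.1% PEG, pH 7.4, 25 °C. Recombinant human thrombin (6 nM–1 µM) started the reaction; aliquots were quenched with 12.5% H3PO4, keeping hydrolysis below 17% in 30 min. The (28–37) product was quantified by RP-HPLC against calibration curves. Initial velocities were fitted to V = Vmax/(1+Km/[S]), kcat taken from thrombin concentration, in triplicate.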

For experiment [3], the target named is human recombinant thrombin L99A (Homo sapiens, UniProt P00734, L459A). Put plainly: HPLC-based kinetic assay of FXIII AP hydrolysis, L99A thrombin. A digest of the protocol: as §1
Experiment [4] has as its target human recombinant thrombin I174A (Homo sapiens, UniProt P00734, I542A). Put plainly: HPLC-based kinetic assay of FXIII AP hydrolysis, I174A thrombin. A digest of the protocol: as §1
Experiment [5] deals with human recombinant thrombin W215A/E217A (WE) (Homo sapiens, UniProt P00734, E592A/W590A). Put plainly: HPLC-based kinetic assay of FXIII AP hydrolysis, W215A/E217A. A digest of the protocol: as §1
In experiment [6] the target is human recombinant thrombin W60dA (Homo sapiens, UniProt P00734, W413A). Kind of experiment: HPLC-based kinetic assay of FXIII AP hydrolysis, W60dA thrombin. The note with it: W60dA IIa, pH 7.4, 25 °C, average of at least three independent experiments ± SEM. The gist of the method:
as §1

Setting [7] is: W215A IIa, HPLC assay, pH 7.4, 25 °C, average of at least three independent experiments ± SEM, SEM.
Where [8] appears, read: L99A IIa, HPLC assay, pH 7.4, 25 °C, average of at least three independent experiments ± SEM, SEM.
Setting [9] is: I174A IIa, HPLC assay, pH 7.4, 25 °C, average of at least three independent experiments ± SEM, SEM.
The mark [10] stands for this setting: WE (W215A/E217A) IIa, HPLC assay, pH 7.4, 25 °C, average of at least three independent experiments ± SEM, SEM.

By kcat/Km is commonly meant the second-order rate constant that governs catalysis at low substrate concentration. What is called Km is the substrate concentration at which the rate is half of its maximum. By kcat is commonly meant the maximal rate divided by the concentration of active sites. Take “Ac-TVELQGWVPRGVNL-NH2 [FXIII (28–41) W34 AP]”: the catalytic efficiency (kcat/Km) in experiment [1] amounted to 12000 ± 1200 M⁻¹ s⁻¹; in experiment [2] (W215A IIa, HPLC assay, pH 7.4, 25 °C, average of at least three independent experiments ± SEM), 5600 ± 340 M⁻¹ s⁻¹; in experiment [3] (L99A IIa, HPLC assay, pH 7.4, 25 °C, average of at least three independent experiments ± SEM), 3200 ± 490 M⁻¹ s⁻¹; in experiment [4] (I174A IIa, HPLC assay, pH 7.4, 25 °C, average of at least three independent experiments ± SEM), 54000 ± 5500 M⁻¹ s⁻¹; in experiment [5] (WE (W215A/E217A) IIa, HPLC assay, pH 7.4, 25 °C, average of at least three independent experiments ± SEM), 270 ± 35 M⁻¹ s⁻¹; in experiment [6], 1200 ± 120 M⁻¹ s⁻¹. The Km in experiment [1] (SEM) is 637 ± 56 µM; in experiment [2] (setting [7]), 1030 ± 57 µM; in experiment [3] (setting [8]), 719 ± 97 µM; in experiment [4] (setting [9]), 256 ± 24 µM; in experiment [5] (setting [10]), 1280 ± 161 µM; in experiment [6] (SEM), 976 ± 89 µM. The turnover number (kcat) is 7.62 ± 0.3 s⁻¹ in experiment [1] (SEM); 5.76 ± 0.14 s⁻¹ in experiment [2] (setting [7]); 2.3 ± 0.17 s⁻¹ in experiment [3] (setting [8]); 13.9 ± 0.52 s⁻¹ in experiment [4] (setting [9]); 0.35 ± 0.03 s⁻¹ in experiment [5] (setting [10]); 1.21 ± 0.05 s⁻¹ in experiment [6] (SEM). The “fold decrease in Km over WT thrombin” value amounted to 2 fold in experiment [2] (W215A thrombin, current work) and 2 fold in experiment [5] (WE thrombin, current work). For the same substance, the “fold decrease in kcat relative to WT thrombin” value in experiment [3] (L99A thrombin, current work) was found to be 3 fold. Besides, the “fold increase in kcat relative to WT thrombin” value in experiment [4] (I174A thrombin, current work) was 2 fold. The “fold increase in kcat/Km relative to WT thrombin” value in experiment [4] (I174A thrombin, current work) is 4.5 fold.
